Active and inactive are the calls of the source. No cut-off for these calls is given here.
What was measured:
[1] = Cytotoxicity against HEK-Blue cells expressing human TLR8 assessed as reduction in cell viability measured after 24 hrs by CCK8 assay; assay type: cell-based
In short: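 CCK-8 viability: compounds incubated 24 h at 37 °C with HEK-Blue TLR8 cells (4 × 10⁴ cells/well) or PBMCs (3 × 10⁶ cells/mL). CCK-8 was added at 1:10 for up to 2 h, then absorbance read at 450 nm. Values normalized to untreated cells as 100% survival.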

Toll-like receptor 8 = target: T1, Toll-like receptor 8 (Homo sapiens, UniProt Q9NR97); assay: Inhibition of human TLR8 expressed in HEK-Blue cells assessed as inhibition of R848-induced NF-kappaB activation measured after 24 hrs by quanti-blue based SEAP reporter gene assay; assay type: cell-based
T1 sequence (Q9NR97 whole entry): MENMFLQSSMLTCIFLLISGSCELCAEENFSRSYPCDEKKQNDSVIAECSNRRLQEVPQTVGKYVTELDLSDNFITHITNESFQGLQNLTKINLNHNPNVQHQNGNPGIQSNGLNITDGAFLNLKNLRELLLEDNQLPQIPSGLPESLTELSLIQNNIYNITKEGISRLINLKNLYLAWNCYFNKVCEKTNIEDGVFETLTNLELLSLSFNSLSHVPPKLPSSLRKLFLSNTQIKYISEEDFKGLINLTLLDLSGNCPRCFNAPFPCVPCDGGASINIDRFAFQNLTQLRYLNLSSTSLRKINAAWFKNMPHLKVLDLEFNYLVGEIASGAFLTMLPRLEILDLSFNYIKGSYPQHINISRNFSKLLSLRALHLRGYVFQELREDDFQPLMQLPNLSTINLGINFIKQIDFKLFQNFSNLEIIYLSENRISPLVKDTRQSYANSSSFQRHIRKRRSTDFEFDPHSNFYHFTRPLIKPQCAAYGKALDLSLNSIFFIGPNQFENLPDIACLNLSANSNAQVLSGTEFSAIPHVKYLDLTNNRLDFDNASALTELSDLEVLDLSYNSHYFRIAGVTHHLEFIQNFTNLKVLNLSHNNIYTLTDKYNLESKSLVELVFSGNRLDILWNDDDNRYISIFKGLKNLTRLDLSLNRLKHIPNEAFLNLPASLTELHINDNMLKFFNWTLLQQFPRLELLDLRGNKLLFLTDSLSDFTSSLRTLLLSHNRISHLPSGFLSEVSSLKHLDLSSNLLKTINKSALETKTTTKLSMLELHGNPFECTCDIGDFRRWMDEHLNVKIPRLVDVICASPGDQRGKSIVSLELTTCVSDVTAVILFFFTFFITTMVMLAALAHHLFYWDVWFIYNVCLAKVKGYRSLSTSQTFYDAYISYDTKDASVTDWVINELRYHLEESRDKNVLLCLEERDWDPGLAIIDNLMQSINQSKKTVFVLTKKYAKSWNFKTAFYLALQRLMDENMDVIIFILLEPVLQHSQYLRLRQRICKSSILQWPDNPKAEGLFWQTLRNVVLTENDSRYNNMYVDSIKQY

[2] = target: T2, Toll-like receptor 8 (Homo sapiens) (UniProt Q9NR97); assay: Inhibition of human TLR8 expressed in HEK-Blue cells assessed as inhibition of R848-induced TNFalpha mRNA level at 1 uM measured after 8 hrs by Trizol reagent based qRT-PCR analysis; assay type: cell-based
T2 sequence (whole entry): T1 sequence (Q9NR97 whole entry)
In short: (§1)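 RT-qPCR: HEK-Blue TLR8 cells seeded at 1 × 10⁶/well and grown 24 h, then switched to serum-free medium. Treated with R848 4 µg/mL ± compound 1 µM for 8 h. Total RNA extracted with TRIzol, reverse transcribed, TNF-α and IL-8 mRNA quantified. Three independent biological replicates, mean ± s.d.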

[3] = target: T2, Toll-like receptor 8 (Homo sapiens); assay: Inhibition of TLR8 in human PBMC assessed as reduction in R848-induced TNFalpha production measured after 24 hrs by ELISA
In short: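 PBMCs from healthy donors isolated by density gradient centrifugation and cultured at once at 3 × 10⁶ cells/mL in RPMI 1640. Cells received R848 and varying compound concentrations for 24 h. Supernatants spun 10 min at 4 °C, frozen at −80 °C, and TNF-α measured by ELISA.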

[4] = target: T2, Toll-like receptor 8 (Homo sapiens); assay: Inhibition of human TLR8 expressed in HEK-Blue cells assessed as inhibition of R848-induced IL-8 mRNA level at 1 uM measured after 8 hrs by Trizol reagent based qRT-PCR analysis; assay type: cell-based; in short: as §1

SMILES | Activity [1] | IC50 (Toll-like receptor 8) [µM] | further results
CSc1nnc(CCCO)n1-c1ccc(Cl)cc1Cl | Non-Toxic | – | –
CSc1nnc(CCCO)n1-c1cccnc1 | – | > 20 | –
NC(=O)CSc1nnc(CCCO)n1-c1ccc(Cl)cc1Cl | – | > 20 | –
OCCCc1nnc(S)n1-c1ccc(Cl)cc1Cl | – | > 20 | inhibition [2]: inactive; inhibition [3]: inactive; inhibition [4]: inactive
Cc1nc(-c2nnc(SCc3ccccc3)n2-c2cccc(F)c2)cs1 | Non-Toxic | – | –
Fc1cccc(-n2c(SCc3c(Cl)cccc3Cl)nnc2C2CC2)c1 | Non-Toxic | – | –
CSc1nnc(O)n1-c1ccc(Cl)cc1Cl | – | 9 | –
CSc1nnc(CCCO)n1C1CCCCC1 | – | > 20 | –
NC(=O)Sc1nnc(CCCO)n1-c1ccc(Cl)cc1Cl | – | > 20 | –

Source: ChEMBL document CHEMBL4354873, “Rationally Designed Small-Molecule Inhibitors Targeting an Unconventional Pocket on the TLR8 Protein-Protein Interface” (J Med Chem, 2020)
